Three compounds from ChEMBL document CHEMBL4359929, “Piperidine and piperazine inhibitors of fatty acid amide hydrolase targeting excitotoxic pathology” (Bioorg Med Chem, 2019) can be followed below.

Activity calls are given as the source filed them. The calls are words filed in the database; no cut-off is given here.

A short description of series [1]: Ratio of IC50 for rat recombinant His/GST-tagged FAAH expressed in Escherichia coli cells to IC50 for human recombinant MBP-tagged FAAH expressed in Escherichia coli cells by fluorescence based assay.
In series [2] the target is T1, Fatty-acid amide hydrolase 1 (Homo sapiens, UniProt O00519).
T1 sequence (O00519 whole entry): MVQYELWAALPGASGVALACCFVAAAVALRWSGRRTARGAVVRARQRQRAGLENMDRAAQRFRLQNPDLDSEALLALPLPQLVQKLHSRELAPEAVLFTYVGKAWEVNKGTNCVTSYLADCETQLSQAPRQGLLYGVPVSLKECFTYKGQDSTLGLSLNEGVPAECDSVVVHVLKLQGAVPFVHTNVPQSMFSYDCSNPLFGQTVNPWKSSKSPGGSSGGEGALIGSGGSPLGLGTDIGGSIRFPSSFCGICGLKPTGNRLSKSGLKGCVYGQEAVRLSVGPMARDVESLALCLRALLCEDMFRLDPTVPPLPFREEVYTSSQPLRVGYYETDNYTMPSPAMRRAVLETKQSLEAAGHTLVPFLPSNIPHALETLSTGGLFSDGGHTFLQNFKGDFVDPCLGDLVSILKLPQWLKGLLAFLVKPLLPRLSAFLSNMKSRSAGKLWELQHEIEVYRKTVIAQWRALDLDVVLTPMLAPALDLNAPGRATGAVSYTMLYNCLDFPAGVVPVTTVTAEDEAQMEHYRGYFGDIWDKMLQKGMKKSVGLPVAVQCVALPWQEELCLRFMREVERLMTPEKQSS
Kind of series: Inhibition of human recombinant MBP-tagged FAAH expressed in Escherichia coli cells using AAMCA as substrate incubated for 15 mins followed by substrate addition and measured after every 20 mins for 4 hrs by fluorescence based assay. Put shortly:
(§1)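 Fluorescent enzyme assay in throughput format. Human recombinant FAAH or purified rat FAAH used arachidonoyl 7-amino-4-methylcoumarin amide as substrate; human recombinant MGL was run by a similar fluorometric procedure.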

The target of series [3] is T2, Fatty-acid amide hydrolase 1 (Rattus norvegicus, UniProt P97612).
T2 sequence (P97612 whole entry): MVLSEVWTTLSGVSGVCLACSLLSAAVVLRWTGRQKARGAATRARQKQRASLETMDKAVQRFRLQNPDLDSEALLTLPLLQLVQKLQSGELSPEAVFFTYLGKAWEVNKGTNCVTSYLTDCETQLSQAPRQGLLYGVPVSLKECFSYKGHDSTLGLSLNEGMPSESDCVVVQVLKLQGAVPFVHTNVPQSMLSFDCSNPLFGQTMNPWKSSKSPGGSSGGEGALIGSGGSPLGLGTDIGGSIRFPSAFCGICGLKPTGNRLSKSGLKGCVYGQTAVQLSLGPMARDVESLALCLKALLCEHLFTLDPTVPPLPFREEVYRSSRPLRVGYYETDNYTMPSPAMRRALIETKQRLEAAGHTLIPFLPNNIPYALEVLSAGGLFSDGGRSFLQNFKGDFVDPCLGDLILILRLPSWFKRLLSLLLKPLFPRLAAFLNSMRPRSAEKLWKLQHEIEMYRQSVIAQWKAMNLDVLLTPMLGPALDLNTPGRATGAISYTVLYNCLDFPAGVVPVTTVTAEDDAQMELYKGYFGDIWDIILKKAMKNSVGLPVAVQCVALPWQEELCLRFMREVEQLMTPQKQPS
The series is described as follows: Inhibition of rat recombinant His/GST-tagged FAAH expressed in Escherichia coli cells using AAMCA as substrate incubated for 15 mins followed by substrate addition and measured after every 20 mins for 4 hrs by fluorescence based assay. An outline of the steps:
as §1

For another series, the target named is T3, Monoglyceride lipase (Homo sapiens, UniProt Q99685).
T3 sequence (Q99685 whole entry): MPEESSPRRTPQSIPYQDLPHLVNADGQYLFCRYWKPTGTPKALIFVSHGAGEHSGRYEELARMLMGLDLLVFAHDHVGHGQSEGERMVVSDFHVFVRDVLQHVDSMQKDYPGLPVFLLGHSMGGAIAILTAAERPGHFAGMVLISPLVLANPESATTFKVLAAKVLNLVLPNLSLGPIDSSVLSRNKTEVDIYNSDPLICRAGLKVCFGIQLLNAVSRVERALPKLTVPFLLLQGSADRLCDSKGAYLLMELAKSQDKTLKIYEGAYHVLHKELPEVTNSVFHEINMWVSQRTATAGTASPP
Kind of series: Inhibition of human recombinant His-tagged MGL expressed in Escherichia coli BL21 DE3 cells using AHMMCE as substrate preincubated with enzyme for 15 mins followed by substrate addition and measured after every 15 mins for 3 hrs by fluorescence based assay. An outline of the steps:
as §1

Series [4] can be described thus: Stability in human liver microsomes assessed as half life. It is filed as ADME, Microsome. Put shortly:
(§2)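 Stability assessed as half-life in human, rat and mouse plasma and gastric fluid, and in human, rat and mouse liver microsomal preparations.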

Series [5] in a line: Stability in rat liver microsomes assessed as half life. It is filed as ADME, Microsome. An outline of the steps:
as §2

Series [6] is described as follows: Stability in mouse liver microsomes assessed as half life. The format is ADME, Microsome. Put shortly: as §2
Series [7] can be described thus: Stability in human plasma assessed as half life. It is filed as ADME, cell-free. An outline of the steps: as §2
Series [8] is described as follows: Stability in rat plasma assessed as half life. It is filed as ADME, cell-free. Put shortly: as §2
Series [9] can be described thus: Stability in mouse plasma assessed as half life. It is filed as ADME, cell-free. Put shortly: as §2
Series [10] in a line: Stability in human gastric fluid assessed as half life. It is filed as ADME, tissue-based, Gastric juice. An outline of the steps: as §2
Series [11] in a line: Stability in rat gastric fluid assessed as half life. The format is ADME, tissue-based, Gastric juice. An outline of the steps:
as §2

Series [12] can be described thus: Stability in mouse gastric fluid assessed as half life. It is filed as ADME, tissue-based, Gastric juice. An outline of the steps:
as §2

Series [13] in a line: Drug concentration in plasma (unknown origin) at 2 mg/kg, iv measured after 15 mins. The format is ADME, organism-based. An outline of the steps:
(§3)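 Cassette pharmacokinetics: compounds given together at 2 mg/kg iv; brain and plasma levels (µg/mL) measured at 15 min.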

Series [14] can be described thus: Drug concentration in brain (unknown origin) at 2 mg/kg, iv measured after 15 mins. The format is ADME, organism-based. As to conditions: read-out: Ct. Put shortly:
as §3

The species named for series [15] is Homo sapiens. Kind of series: Selectivity ratio of IC50 for human recombinant His-tagged MGL expressed in Escherichia coli BL21 DE3 cells to IC50 for human recombinant MBP-tagged FAAH expressed in Escherichia coli cells by fluorescence based assay.
Series [16] is filed under the species Homo sapiens. Kind of series: Selectivity ratio of IC50 for human full length ABHD6 expressed in Escherichia coli cells to IC50 for human recombinant MBP-tagged FAAH expressed in Escherichia coli cells by fluorescence based assay.
Series [17] addresses Cannabinoid receptor 1 (Rattus norvegicus) (UniProt P20272). Kind of series: Displacement of [3H]CP55940 from CB1 receptor in rat brain by competition-equilibrium binding analysis. The format is tissue-based. An outline of the steps:
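Rat brain membranes as CB1 source; competition-equilibrium binding against [3H]CP-55,940.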
Target sequence in this assay (P20272 whole entry): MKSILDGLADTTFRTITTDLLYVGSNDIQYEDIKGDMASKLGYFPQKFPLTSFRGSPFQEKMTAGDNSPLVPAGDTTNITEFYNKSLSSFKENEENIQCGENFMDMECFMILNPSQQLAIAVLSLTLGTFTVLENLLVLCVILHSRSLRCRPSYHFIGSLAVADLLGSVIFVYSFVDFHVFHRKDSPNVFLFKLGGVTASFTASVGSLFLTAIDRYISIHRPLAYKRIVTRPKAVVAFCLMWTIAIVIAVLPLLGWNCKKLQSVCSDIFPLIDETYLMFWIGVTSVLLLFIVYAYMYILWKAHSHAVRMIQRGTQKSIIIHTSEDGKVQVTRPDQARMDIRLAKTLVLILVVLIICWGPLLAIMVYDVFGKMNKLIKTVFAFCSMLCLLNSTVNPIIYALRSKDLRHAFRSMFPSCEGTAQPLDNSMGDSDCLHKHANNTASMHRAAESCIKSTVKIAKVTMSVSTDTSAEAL

Series [18] deals with Cannabinoid receptor 2 (Mus musculus) (UniProt P47936). The series is described as follows: Displacement of [3H]CP55940 from mouse CB2 receptor expressed in HEK293 cells by competition-equilibrium binding analysis. It is filed as cell-based. Put shortly: (§4)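 HEK293 cell membranes expressing mouse or human CB2; competition-equilibrium binding against [3H]CP-55,940.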
Sequence of Cannabinoid receptor 2 (Mus musculus) (P47936 whole entry): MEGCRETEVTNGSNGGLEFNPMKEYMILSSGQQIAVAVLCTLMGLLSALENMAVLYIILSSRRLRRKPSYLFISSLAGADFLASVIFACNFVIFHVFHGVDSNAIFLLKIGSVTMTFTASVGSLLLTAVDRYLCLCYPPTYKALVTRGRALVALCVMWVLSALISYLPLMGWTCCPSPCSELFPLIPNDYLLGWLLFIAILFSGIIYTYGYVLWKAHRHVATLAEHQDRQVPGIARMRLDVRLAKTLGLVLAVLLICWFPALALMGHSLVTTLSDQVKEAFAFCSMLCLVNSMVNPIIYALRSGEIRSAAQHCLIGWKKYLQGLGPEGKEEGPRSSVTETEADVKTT
Series [19] has as its target Cannabinoid receptor 2 (Homo sapiens) (UniProt P34972). Kind of series: Displacement of [3H]CP55940 from human CB2 receptor expressed in HEK293 cells by competition-equilibrium binding analysis. The format is cell-based. Put shortly:
as §4

Series [20] can be described thus: Selectivity ratio of IC50 for human recombinant His-tagged MGL expressed in Escherichia coli BL21 DE3 cells to IC50 for rat recombinant His/GST-tagged FAAH expressed in Escherichia coli cells by fluorescence based assay.
Series [21] is described as follows: Selectivity ratio of IC50 for human full length ABHD6 expressed in Escherichia coli cells to IC50 for rat recombinant His/GST-tagged FAAH expressed in Escherichia coli cells by fluorescence based assay.
For series [22], the target named is Cannabinoid receptor 1 (Rattus norvegicus) (UniProt P20272). Kind of series: Displacement of [3H]CP55940 from CB1 receptor in rat brain by competition-equilibrium binding analysis.
Target sequence in this assay (P20272 whole entry, looked up): as the sequence (P20272 whole entry) above
Series [23] concerns the target T4, Fatty-acid amide hydrolase 1 (Rattus norvegicus) (UniProt P97612).
T4 sequence (whole entry): T2 sequence (P97612 whole entry)
The series is described as follows: Inhibition of FAAH in rat brain at 10 uM incubated for 30 mins followed by incubation with FP-Rh probe for 45 mins by ABPP assay. It is filed as tissue-based. Put shortly: (§5)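 Gel-based competitive ABPP on rat brain membrane homogenates (10 mg/mL protein). Compound at 1 and 10 μM or DMSO for 30 min at room temperature, then 10 μM rhodamine-tagged fluorophosphonate probe for 45 min at room temperature. FAAH was run with a reference FAAH inhibitor at 10 μM as positive control. Serine hydrolase labelling read by in-gel fluorescence.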

Series [24] has as its target T5, Monoglyceride lipase (Rattus norvegicus) (UniProt Q8R431).
T5 sequence (whole entry): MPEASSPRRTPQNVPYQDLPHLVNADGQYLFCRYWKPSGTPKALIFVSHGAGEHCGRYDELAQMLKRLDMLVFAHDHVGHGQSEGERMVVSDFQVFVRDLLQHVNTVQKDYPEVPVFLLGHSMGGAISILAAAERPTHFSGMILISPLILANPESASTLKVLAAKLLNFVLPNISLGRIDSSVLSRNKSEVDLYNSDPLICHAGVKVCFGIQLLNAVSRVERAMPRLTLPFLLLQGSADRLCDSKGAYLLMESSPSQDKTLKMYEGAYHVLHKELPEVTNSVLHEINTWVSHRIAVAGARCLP
The series is described as follows: Inhibition of MGL in rat brain at 10 uM incubated for 30 mins followed by incubation with FP-Rh probe for 45 mins by ABPP assay. It is filed as tissue-based. An outline of the steps: as §5

The target in series [25] is T6, Monoacylglycerol lipase ABHD6 (Rattus norvegicus) (UniProt Q5XI64).
T6 sequence (whole entry): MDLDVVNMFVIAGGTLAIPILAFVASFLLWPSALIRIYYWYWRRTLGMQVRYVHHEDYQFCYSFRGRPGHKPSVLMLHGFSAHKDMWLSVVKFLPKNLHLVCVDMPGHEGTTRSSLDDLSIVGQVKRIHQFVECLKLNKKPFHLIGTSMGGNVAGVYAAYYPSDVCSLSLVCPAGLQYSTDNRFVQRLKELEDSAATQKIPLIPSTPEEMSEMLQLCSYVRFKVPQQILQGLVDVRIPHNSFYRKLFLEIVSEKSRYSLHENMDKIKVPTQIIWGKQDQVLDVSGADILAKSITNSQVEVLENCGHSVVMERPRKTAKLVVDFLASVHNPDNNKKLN
Kind of series: Inhibition of ABHD6 in rat brain at 10 uM incubated for 30 mins followed by incubation with FP-Rh probe for 45 mins by ABPP assay. The format is tissue-based. Put shortly:
as §5

Sequence of Cannabinoid receptor 2 (Homo sapiens) (P34972 whole entry): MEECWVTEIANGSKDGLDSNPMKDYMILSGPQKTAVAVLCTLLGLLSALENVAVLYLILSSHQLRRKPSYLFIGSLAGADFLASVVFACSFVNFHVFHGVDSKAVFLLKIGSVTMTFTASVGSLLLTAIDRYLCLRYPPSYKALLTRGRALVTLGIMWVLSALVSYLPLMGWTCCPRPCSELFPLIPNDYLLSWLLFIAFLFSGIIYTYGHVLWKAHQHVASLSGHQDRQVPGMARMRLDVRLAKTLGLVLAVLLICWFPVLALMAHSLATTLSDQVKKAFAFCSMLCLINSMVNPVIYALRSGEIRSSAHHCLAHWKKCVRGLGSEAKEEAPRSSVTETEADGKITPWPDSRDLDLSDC

On to `CN(C)c1ccc(C2CCN(C(=O)Oc3cccc(N4CCS(=O)(=O)CC4)c3)CC2)cc1`, for which the Ratio IC50 in series [1] was 2 to 3; in the series filed under Homo sapiens [15], above 1000; in the series listed under Homo sapiens [16], above 1000; in [20], above 1000; in series [21] it was above 1000. Further, the IC50 in [2] was 2.4 nM; in series [3], 6.9 nM; on Monoglyceride lipase, above 1000 nM. Moreover, the half-life in [4] is 15 to 25 min; in series [5], 15 to 25 min; in series [6], 15 to 25 min; in series [7], above 60 min; in series [8] it was above 60 min; in series [9], above 60 min. Besides, the half-life in series [10], in series [11] and in series [12] was above 60 min each time. Further, the results for the concentration at 0.25 h in series [13] and in series [14] were 746 ng/mL and 1110 ng/mL, respectively. For the same compound, the outcome in series [17], in [18], in series [19] and in series [22] was inactive.

`O=C(Oc1cccc(N2CCS(=O)(=O)CC2)c1)N1CCC(c2ccc(N3CCCC3)cc2)CC1`: the Ratio IC50 in [1] is 2 to 3; in the series listed under Homo sapiens [15], above 1000; in the series filed under Homo sapiens [16], above 1000; in series [20], above 1000; in series [21], above 1000. The IC50 in series [2] was 3.5 nM; in series [3], 6.3 nM; at Monoglyceride lipase it was above 1000 nM. Also, the half-life is 15 to 25 min in [4]; 15 to 25 min in [5]; 15 to 25 min in series [6]; above 60 min in series [7]; above 60 min in series [8]; above 60 min in series [9]. For the same compound, the half-life in series [10], in series [11] and in series [12] was above 60 min in each case. In addition, the result in [17], in series [18], in series [19] and in [22] was inactive.

`O=C(Nc1cccnn1)N1CCC(=Cc2cccc(Oc3ccc(C(F)(F)F)cn3)c2)CC1`: in [23], the inhibition entry is “Active”. The inhibition entry in [24] and in series [25] was “inactive” each time.
